An excerpt weighted towards active compounds, which were near 4% of everything screened.
bCat nuc transl – beta-catenin nuclear translocation modulation; AID 1665; 190,000 compounds, 0.3% hits; HeLa beta-catenin nuclear translocation, immunofluorescence imaging; nuclear translocation activity, % at 5 µM;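 active = nuclear translocation activity above 50% at 5 µM, with a well cell count of 50 or more; inconclusive = wells under 50 cells across six images, flagged as toxic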;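 note: per-cell ratio of nuclear to cytoplasmic median beta-catenin stain intensity; plate controls were DMSO negative control for no effect and GSK-3 inhibitor IX positive control for full effect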
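Test system: human HeLa cell line; Doses: 5 µM primary, 0.02–20 µM confirmation; Incubation: 24 h compound exposure, 37°C; Detection: beta-catenin immunofluorescence imaging with DAPI; Read-out: beta-catenin nuclear/cytoplasmic ratio, % activation.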
KCC2 mod – modulators of human KCC2 chloride dependent transport. Q9H2X9. KCC2 cells, thallium flux FluoZin-2 fluorescence. B-score of Tl+ flux slope (higher = more flux/activation; lower = inhibition) at 10 µM. 190,000 compounds, 2.2% hits. AID 1456;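 active = thallium flux slope and its plate-corrected score both differing from the plate sample mean at a set confidence after two filtering rounds, in either direction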;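 note: slope of fluorescence scaled to starting intensity during 10 to 20 s after thallium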
Target sequence (Q9H2X9 whole entry, looked up): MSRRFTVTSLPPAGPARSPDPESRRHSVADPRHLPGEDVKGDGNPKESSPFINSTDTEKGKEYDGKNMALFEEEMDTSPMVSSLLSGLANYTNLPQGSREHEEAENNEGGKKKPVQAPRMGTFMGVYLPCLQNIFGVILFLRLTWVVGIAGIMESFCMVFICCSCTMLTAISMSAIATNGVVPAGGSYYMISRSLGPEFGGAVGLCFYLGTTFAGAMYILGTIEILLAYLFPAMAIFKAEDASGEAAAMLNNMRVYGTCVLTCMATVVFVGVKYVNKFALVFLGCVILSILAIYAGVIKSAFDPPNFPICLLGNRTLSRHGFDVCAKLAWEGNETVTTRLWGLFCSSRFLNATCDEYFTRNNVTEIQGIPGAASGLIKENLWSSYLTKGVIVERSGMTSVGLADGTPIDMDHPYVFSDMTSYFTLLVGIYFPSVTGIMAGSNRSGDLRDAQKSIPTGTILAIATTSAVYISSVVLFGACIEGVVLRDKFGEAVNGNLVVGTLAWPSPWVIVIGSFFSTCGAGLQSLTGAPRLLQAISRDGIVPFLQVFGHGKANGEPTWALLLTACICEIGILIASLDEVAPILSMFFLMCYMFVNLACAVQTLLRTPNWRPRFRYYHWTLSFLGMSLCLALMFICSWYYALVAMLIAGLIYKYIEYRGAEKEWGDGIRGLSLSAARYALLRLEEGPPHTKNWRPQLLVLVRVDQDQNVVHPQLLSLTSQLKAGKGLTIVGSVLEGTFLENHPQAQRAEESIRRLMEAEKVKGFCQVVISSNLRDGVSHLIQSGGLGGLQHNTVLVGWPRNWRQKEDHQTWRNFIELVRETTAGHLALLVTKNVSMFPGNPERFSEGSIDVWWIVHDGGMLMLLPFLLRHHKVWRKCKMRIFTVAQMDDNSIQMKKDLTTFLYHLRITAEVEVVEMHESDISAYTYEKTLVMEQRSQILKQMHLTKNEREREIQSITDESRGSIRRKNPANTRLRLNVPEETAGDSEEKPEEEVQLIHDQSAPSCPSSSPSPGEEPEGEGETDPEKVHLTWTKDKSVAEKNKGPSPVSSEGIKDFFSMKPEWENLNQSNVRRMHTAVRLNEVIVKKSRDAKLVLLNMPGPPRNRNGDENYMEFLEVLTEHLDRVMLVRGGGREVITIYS
Pf gametocyte – kills late stage P. falciparum gametocytes | inhibition, % at 10.9 µM | 150,000 compounds, 0.065% hits | P. falciparum stage V gametocytes, ATP luminescence, 24 h;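 active = inhibition above the mean plus 3 SD of compounds within the control limits, set per campaign, cut at about 38% in these data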;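 note: 0% = DMSO wells and 100% = medium only without gametocytes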
WT yeast gro inh – growth inhibition of WT yeast, mitochondrial fusion screen. mitochondrial fusion phenotypic screen, WT strain. inhibition, % at 10 µM. 190,000 compounds, 2.1% hits. AID 1362; in the data active = inhibition above about 58%; tested in S. cerevisiae
MT stabilizer – microtubule stabilizers in HeLa cells. % tubulin-high responders, % at 10 µM. AID 2205. 200,000 compounds, 0.83% hits. HeLa tubulin immunostaining HCS, 24 h; share of cells brighter than vehicle mean+2SD;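 active = plate Z-score above 3 for both tubulin-high and condensed-nucleus cell shares, with cell loss under 80%, at 10 µM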;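 note: anti alpha tubulin signal scored within the nucleus-defined area of each cell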
* marks the source's active call; other numbers are inactive results; ? = inconclusive; . = not tested or not shown.

SMILES | bCat nuc transl | KCC2 mod | Pf gametocyte | WT yeast gro inh | MT stabilizer
Cc1ccc(-n2nnnc2C(Cl)(Cl)c2nnnn2-c2ccc(C)cc2)cc1 | 3 | 0.25 | . | 95* | 4
CCN1CCN(C(=O)c2ccc3c(c2)c(C)c(C)n3Cc2ccccc2)CC1 | 1 | -0.55 | . | -11 | .
Cc1ccc(C2(c3noc(CN(C)Cc4cccnc4)n3)CCCC2)cc1 | 1 | . | 17 | 39 | 3
CC(C)Sc1nc2ccccc2n2cnnc12 | . | . | -1 | . | .
CC1(C)C2CC=C(/C=N/NC(=S)NCCc3ccccc3)C1C2 (stereo unspecified) | 0 | -0.54 | 2 | 66* | 1
CC1CCCCN1c1nc(-c2ccncc2)nc2ccccc12 (stereo unspecified) | 1 | -0.93 | . | 59* | 3
Cc1cc(C)n2nc(CC(=O)NCc3ccccc3Cl)nc2n1 | 0 | 0.65 | 13 | -14 | 7
O=C(C1=C[C@@H](c2ccccc2)C[C@@H](OCc2ccc(CO)cc2)O1)N1CCN(Cc2ccc3c(c2)OCO3)CC1 | 14 | -0.42 | 3 | 11 | 13*
COc1ccc(CN2CCN(C(=O)CC(C)C)CC2)cc1 | . | . | -11 | . | .
COc1ccccc1N(C)S(=O)(=O)c1ccc(C(=O)OCC(=O)NCCC2=CCCCC2)cc1 | -2 | -0.88 | -27 | 8 | 5
COc1ccc(C(=O)NC(C)c2nnc(SCC(=O)Nc3nc4ccccc4s3)n2C)cc1 (stereo unspecified) | 6 | -4.6* | . | 25 | 5
Cc1ccc(-c2cc(C(=O)N/N=C/C(Br)=C/c3ccccc3)n[nH]2)o1 | 5 | -0.13 | -25 | 61* | 12*
O=C(COC(=O)c1ccccc1Cc1ccccc1)Nc1ccc(SC(F)F)cc1 | . | 0.74 | -3 | 70* | 2
O=[N+]([O-])c1cccc2c(N3CCCC3)ccnc12 | -1 | -0.91 | 9 | 9 | 3
CCN=C1S/C(=C\c2ccc(N3CCOCC3)cc2C)C(=O)N1CC | 6 | 0.89 | -15 | -23 | 3
COc1cccc(C(=O)N/N=C/C(Br)=C/c2ccccc2)c1 | 60* | -0.43 | -24 | 48 | 23*
CCCCCCCN=CC1=C(O)CC(c2ccccc2)CC1=O (stereo unspecified) | . | -0.54 | 1 | 28 | 4
CC(C)NCc1nnc(-c2ccccc2Cl)o1 | 0 | 0.18 | . | 2 | 4
O=C(CCCN1C(=O)c2ccccc2C1=O)Nc1ccccc1 | 0 | -0.27 | 10 | . | .
CC(=O)Nc1ccc(C(=O)OCc2ccccc2Br)cc1 | -2 | 1.4 | 21 | 76* | 4
Cc1cc(-c2n[nH]c(=S)n2/N=C/c2ccc(Br)s2)n[nH]1 | 1 | 10* | 10 | 10 | 2
Cc1ccc(S(=O)(=O)Nc2ccccc2-c2ccccc2NS(=O)(=O)c2ccc(C)cc2)cc1 | -1 | . | -7 | 62* | 1
CCCCCNC(=O)c1ccc2c(=O)n(CCCOCC)c(=S)[nH]c2c1 | . | -0.8 | -1 | 17 | 2
COc1ccc(OC)c(-c2cc(C(=O)Nc3c(C)nn(Cc4ccccc4)c3C)no2)c1 | -1 | . | 3 | 60* | 5
O=C1CSC(=NC2CCCCC2)N1 | -4 | 0.18 | . | 84* | 4
SMILES | bCat nuc transl | KCC2 mod | Pf gametocyte | WT yeast gro inh | MT stabilizer
O=C(Cn1cnc2c(nnn2-c2ccccc2)c1=O)N1CCCc2ccccc21 | 0 | -0.57 | . | 7 | 3
COc1ccccc1NC(=S)NNC(=O)c1c(Cl)c(C)nn1C | 1 | 0.06 | . | 65* | 2
CCc1ccc(NC(=O)c2cc3c(C)nc4ccccc4c3o2)cc1 | -4 | -0.07 | -2 | 63* | 1
Cc1ccc(N=C(NOCc2ccc(Cl)cc2Cl)c2nonc2N)c(C)c1 | . | 0.11 | -80 | 68* | 2
CCCNC(=S)Nc1ccccc1 | 0 | 0.27 | . | . | .
CSc1nc2cc(Oc3cccc(Cl)c3Cl)c(Cl)cc2[nH]1 | 5 | 1.5 | . | 85* | .
CCn1c(SCC(=O)Nc2ccc3c(c2)OCO3)nc2c(c1=O)SC(C)C2 (stereo unspecified) | 5 | -1.4 | . | -2 | 5
Cc1nn(C)c(Cl)c1S(=O)(=O)N1CCC(CO)(CCc2ccccc2)CC1 | -1 | -0.91 | -5 | -18 | 3
O=C(NCc1cccnc1)/C(=C\c1ccc(-c2ccc(Cl)c(Cl)c2)o1)S(=O)(=O)c1ccccc1 | 15 | -0.69 | 15 | 53 | 35*
Cc1onc(-c2ccccc2Cl)c1C(=O)N1CCN(c2cccc(Cl)c2)CC1 | . | 0.037 | . | 15 | 20*
O=S(=O)(c1ccc(Cl)cc1)c1snnc1-c1ccccc1 | . | -0.055 | . | 34 | 17*
N#CC1=C(SCC(=O)Nc2ccc(C(=O)O)cc2)NC(=O)CC1c1ccco1 (stereo unspecified) | -1 | 0.54 | 2 | . | .
COc1ccc(N/N=C(/C(C)=O)N2CCCc3ccccc32)cc1 | 4 | -1.5 | -6 | . | .
CC#C[C@]1(O)CC[C@H]2[C@@H]3CCC4=CC(=O)CCC4=C3[C@@H](c3ccc(N(C)C)cc3)C[C@@]21C | -4 | -0.13 | . | 87* | 4
O=C(NCc1ccc(OC(F)(F)F)cc1)c1cccc2c1C(=O)c1ccc(N3CCCC3)cc1S2(=O)=O | . | . | 39* | . | .
Cc1cccnc1NC(=O)c1csnn1 | 0 | 0.31 | . | . | .
CCC(=O)Nc1ccnc(-c2cccnc2)n1 | . | 2.1 | -13 | 20 | 2
C[N+]1(CC(=O)Nc2ccc(F)cc2)CCN(C(=O)c2ccco2)CC1 | 0 | -0.058 | -26 | 67* | 3
O=C(Nc1cccc(S(=O)(=O)N2CCOCC2)c1)c1cnccn1 | -3 | 0.29 | . | -5 | 9
Cc1sc2nc(SCC(=O)C(C)(C)C)n(Cc3ccco3)c(=O)c2c1C | 4 | 0.54 | -3 | 23 | 35*
COc1ccc(-c2nc(-c3cccc(C)c3)nc(N3CCN(C)CC3)c2C#N)cc1 | 21 | . | 15 | 45 | 39*
Cc1cc(Br)ccc1OCCCCN1CCC(C)CC1 | . | 0.83 | -13 | 18 | 2
S=C1Nc2ccccc2Sc2ccc(Cl)cc21 | 0 | 16* | -9 | 14 | 2
Cc1ccc(S(=O)(=O)N2CCC(C(N)=O)CC2)cc1[N+](=O)[O-] | . | . | 3 | . | .
CCN1C(=O)[C@H]2[C@@H](c3ccc(C)cc3)N3C(=O)N(c4ccc(C(F)(F)F)cc4)C(=O)[C@@]3(Cc3ccccc3)[C@H]2C1=O | . | . | -15 | . | .
SMILES | bCat nuc transl | KCC2 mod | Pf gametocyte | WT yeast gro inh | MT stabilizer
Clc1ccc(SCCOCCN2CCc3ccccc3C2)cc1 | 0 | 0.72 | -6 | 61* | 3
Clc1ccc(N=c2ssnc2Cl)nc1 | 0 | 0.7 | 2 | 69* | 4
Cc1cccc(NC(=S)NNC(=O)c2ccccc2Br)c1 | -2 | 3 | . | -9 | 4
CC(=O)c1ccc(OC(=O)CCc2nc3ccccc3s2)cc1 | 0 | 0.024 | -4 | 5 | 3
O=C(CC(Nc1ccc(Cl)cc1)C(=O)O)c1ccccc1 (stereo unspecified) | -2 | 0.15 | . | -10 | 4
CCOc1ccc2nc(-c3ccccc3)[nH]c2c1 | 78* | . | . | 1 | 42*
